# This excerpt belongs to a sample that is enriched for hits.
# HUVEC inhibit – human endothelial cell proliferation inhibition | actives 1.1% (n = 86,000) | HUVEC proliferation, CellTiter-Glo luminescence, 72 h; active compounds read low | viability, % at 10 µM (by protocol);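 active = viability at or below 30%; inactive = viability above 30%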
# H69AR inhibit – growth inhibitors of human H69AR lung tumor cells. H69AR lung tumor viability, ATP luminescence, 72 h; active compounds read low. viability, % at 10 µM. actives 6% (n = 85,000);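 active = viability at or below 40%; inactive = viability above 40%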;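 also: multidrug resistant small cell line overexpressing MRP-1 efflux transporter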
# PTEN del growth – growth suppressors of cells with PTEN tumor suppressor deletion | HCT116 PTEN-null viability, CellTiter-Glo, 60 h; active compounds read low | actives 1.2% (n = 140,000) | viability, % at 10 µM | AID 827;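 active = viability at or below a set limit, 4 SD under the median of all tested compounds, cut at about 3.7% in these data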;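 also: PTEN knockout HCT116 line with beta catenin targeted HCT116 as companion control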
# Fibroblast inh – blocks proliferation of human lung fibroblasts. LL 47 human lung fibroblast viability, ATP luminescence; active compounds read low. viability, % at 10 µM. actives 1.1% (n = 85,000);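 active = viability at or below 50% in the single dose screen; inactive = viability above 50%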;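 also: compound exposure lasted 72 h before the ATP readout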
#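 Test system: LL 47 human lung fibroblasts; Quantity: 1,150 cells/well; Buffer or medium: IMEM plus 15% FBS; Dosing: tenfold compound dosing solution, DMSO at 0.1%; Timing: overnight cell rest, 72 h compound treatment at 37 °C; Detection: ATP-based CellTiter-Glo luminescent readout; Read-out basis: viability percentage against median untreated-cell control; Controls: cell-only wells, no compound.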
# HCT116 bCat-KO – beta-catenin-lacking colon tumor cell growth suppression; HCT116 beta-catenin knockout viability, CellTiter-Glo, 60 h; active compounds read low; viability, % at 10 µM; actives 1.5% (n = 140,000);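 active = viability at or under a set limit, the compound median less 4 SD, cut at about 6% in these data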
# Hits are given with their value; 0 = inactive; - = not tested or not shown.
SMILES,HUVEC inhibit,H69AR inhibit,PTEN del growth,Fibroblast inh,HCT116 bCat-KO
COc1cc(-c2nnn(CC(=O)N3CCOCC3)n2)cc(OC)c1OC,0,0,0,0,0
COc1ccccc1-c1nnc2n1N=C(c1ccc(O)c(O)c1)CS2,0,21,0,38,0
Clc1ccc(-n2nnnc2-c2ccccc2)cc1,0,0,0,0,0
O=C(C1=C(c2ccccc2)C(=O)c2ccccc2C1=O)c1ccccc1,-,-,1.5,-,1.5
CNc1nc(-c2ccccn2)nnc1-c1ccccc1,11.1,0,0,13.5,0
CCCSc1nnc(NC(=O)Nc2ccc(F)cc2)s1,0,10.8,0,47.0,0
Cc1nnc(NC(=O)c2ccc(S(=O)(=O)N3CCCCCC3)cc2)o1,0,0,0,0,0
Cc1ccc(C(=O)CC2(O)C(=O)N(C)c3ccc(Br)cc32)c(C)c1 (centres undefined),0,36,0,0,0
Cn1c(=O)c2c3c(sc2n2c(SCC(N)=O)nnc12)CC(C(C)(C)C)CC3 (centres undefined),0,0,0,0,1.4
O=C(CSc1nc2c(sc3ccccc32)c(=O)n1-c1ccccc1)NCc1ccco1,-,-,0,-,0
COc1cc(/C=C/C(=O)NCCn2c(C)cc3ccccc32)cc(OC)c1OC,-,-,0,-,0
Cc1noc(/C=C/c2ccco2)c1S(=O)(=O)N1CCC(C(=O)NC(C)c2ccccc2)CC1 (centres undefined),0,13,0,0,0
CN1CCc2c(sc3c2C(=O)NC(c2ccc(-c4cccc(Cl)c4)o2)N3)C1 (centres undefined),0,3.3,-,0,-
CC(C)Oc1ccc(C(=O)Nc2ccc(NC(=O)c3ccco3)c(Cl)c2)cc1,0,0,0,0,0
CCOC(=O)C1=C(Cn2cnc3ccccc32)NC(=O)NC1c1cc(C)ccc1C (centres undefined),0,16,0,0,0
O=C(CSc1nnc(SCc2ccc(Cl)cc2)s1)N/N=C/c1c[nH]c2ccccc12,-,-,0,-,5.2
Cc1cccc(NC2=Nc3ccccc3N3C2=Nc2c(c(C)nn2-c2ccccc2)C3c2ccc(O)c(O)c2)c1 (centres undefined),0,1.1,1.1,45,2.3
Cc1ccc(NC(=O)c2sccc2C)cc1S(=O)(=O)N(C)C,-,-,0,-,0
Cc1ccc(NC(=O)CSc2nnc(Cn3c(=O)sc4ccccc43)n2C)cc1,0,0,0,0,0
Cc1cc2c(cc1C)CSC(c1ccc(O)cc1)SC2,0,0,0,0,0
CC(NC(=O)COC(=O)/C=C/c1cccc(C(F)(F)F)c1)c1ccccc1 (centres undefined),-,-,0,-,0
CCOC(=O)c1cnn(-c2nc3sc4c(c3c(=O)[nH]2)CCCC4)c1N,0,30,-,45,-
CC(=O)Nc1cccc(OCC(=O)Nc2ccccc2)c1,0,0,0,0,0
O=C(CN1C(=O)c2ccccc2C1=O)c1ccccc1,0,0,0,0,0
COc1ccc(Oc2ccc(/C=C/C(=O)c3ccc(O)cc3)cc2[N+](=O)[O-])cc1,-,-,1.3,-,1.4
SMILES,HUVEC inhibit,H69AR inhibit,PTEN del growth,Fibroblast inh,HCT116 bCat-KO
Cc1c(-c2nc(N)nc(Nc3ccccc3)n2)oc2ccccc12,0,14.5,0,0,0
CCOc1ccc2nc(NC(=O)CSc3ccccc3)sc2c1,0,0,0,0,0
Cc1ccc(-n2nnnc2C(Cl)(Cl)c2nnnn2-c2ccc(C)cc2)cc1,-,-,1.3,-,1.8
COc1cc(-c2nc(-c3ccc(NC(=O)c4ccc(Br)o4)cc3)no2)cc(OC)c1OC,0,4.5,0,0,0
Cc1cc(N2CCCCC2)n2ncc(-c3ccccc3)c2n1,0,38.2,0,0,0
CCOC(=O)c1ccc(Nc2nc(C)cc(=O)[nH]2)cc1,0,0,0,0,0
COc1ccc(-c2cc(C(F)(F)F)nc(SCC(=O)N(C)Cc3cnn(C)c3C)n2)cc1OC,-,-,0,-,0
CC1(C)Cc2ccccc2-c2nnc(-c3ccc(O)cc3)n21,0,0,0,-,0
CCOC(=O)N1CCN(C(=O)Cc2ccsc2)CC1,0,0,0,0,0
CCCN1C/C(=C/c2cccc([N+](=O)[O-])c2)C(=O)/C(=C/c2cccc([N+](=O)[O-])c2)C1,-,-,2.0,-,2.6
CCC(c1nnnn1C(C)(C)C)N(Cc1cccs1)Cc1cc2cc(C)c(C)cc2n2nnnc12 (centres undefined),0,0,-,0,-
CC(=O)NCC(=O)NC(C(=O)Nc1ccc2c(c1)OCCO2)c1ccc(C)cc1 (centres undefined),0,0,0,0,0
CCn1cnc2c1c(=O)n(CC(=O)Nc1ccc3c(c1)OC(F)(F)O3)c(=O)n2Cc1ccccc1,0,32,0,0,0
Cc1ccccc1Nc1nc(N)nc(CSCC(=O)Nc2cccc(Br)c2)n1,-,-,0,-,0
Cc1ccc(-c2nnc3n2N=C(c2ccc(Br)cc2)CS3)cc1,0,6.1,0,0,0
COC(=O)c1ccc(/C=C(\C#N)C(=O)NC(C)c2ccccc2)cc1 (centres undefined),-,-,1.6,-,3.7
CCc1ccc(NC(=O)CCNS(=O)(=O)c2cccc3nsnc23)cc1,0,0,0,0,0
COC(=O)c1c(NC(=O)CN2CCN(c3ccccc3OC)CC2)c2cc(C)ccc2n1C,0,29,0,0,0
O=C1CC(c2ccco2)CC2=C1C1c3ccccc3C(=O)N1c1ccccc1N2 (centres undefined),0,0,0,0,0
Cc1cc(=O)[nH]c2c1cnn2Cc1ccccc1,0,0,0,0,0
COc1cccc2c1C(=O)c1c(O)c3c(c(O)c1C2=O)C[C@@](O)(C(=O)CO)C[C@@H]3O[C@H]1C[C@H](N)[C@H](O)[C@H](C)O1,-,-,0,-,4.1
CCOc1cc(OCC)cc(C(=O)Nc2cccc(C(C)=O)c2)c1,-,-,0,-,0
CC(C(=O)Nc1ccccc1-c1ccccc1)N1CCN(S(=O)(=O)c2ccccc2)CC1 (centres undefined),-,-,0,-,0
COc1ccc(C2NC(=O)NC3=C2CCc2ccccc23)cc1 (centres undefined),0,24.1,0,0,0
Cc1ccc(NC(=O)NC2CCN(CC(=O)Nc3nccs3)CC2)cc1,0,0,0,0,0
SMILES,HUVEC inhibit,H69AR inhibit,PTEN del growth,Fibroblast inh,HCT116 bCat-KO
N=c1c2c(-c3ccccc3)c(-c3ccccc3)n(Cc3ccccc3)c2ncn1CCO,3.3,1.9,1.6,22,1.2
O=C(Nc1ccc(Cl)cc1C(=O)Nc1ccncc1)c1ccco1,0,36,0,0,0
CCn1c2ccccc2c2cc(/C=N/n3cn[nH]c3=S)ccc21,0,15.2,0,0,0
COc1ccc(S(=O)(=O)N2CCCN(CC(=O)Nc3ccc4c(c3)OCO4)CC2)cc1,0,0,0,0,0
COc1cccc(-n2nnc3c(=O)n(CC(=O)N4CCC(Cc5ccccc5)CC4)cnc32)c1,0,30,0,0,0
Cc1cc(=O)[nH]c(SCC(=O)Nc2ccc(Br)cc2)c1C#N,0,30.6,0,0,0
c1ccc2c(c1)OCC(c1csc3ncnc(N4CCCCC4)c13)O2 (centres undefined),0,0,0,-,0
CSc1nncc(=O)[nH]1,0,0,0,3.6,0

# Assay outcomes: PubChem BioAssay, SRMLSC
